From ChEMBL document CHEMBL1141699, “Design, synthesis, and antibacterial activities of novel 3,6-bicyclolide oximes: length optimization and zero carbon linker oximes” (2008)
In brackets after ≈: the same amount, converted by molar mass.

Columns and labels:
Assay type in all cases: functional
[1] = tested on: Staphylococcus aureus; experiment: Antibacterial activity against erythromycin-susceptible Staphylococcus aureus 29213 by broth-microdilution method; details: ATCC29213
How it was run: (§1)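 MIC (µg/ml) by broth microdilution following CLSI standards.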

[2] = tested on: Staphylococcus aureus; experiment: Antibacterial activity against MLSB-resistant Staphylococcus aureus 27660 expressing ermA by broth-microdilution method; how it was run: as §1
[3] = tested on: Streptococcus pneumoniae; experiment: Antibacterial activity against erythromycin-susceptible Streptococcus pneumoniae 49619 by broth-microdilution method; how it was run: as §1
[4] = tested on: Haemophilus influenzae; experiment: Antibacterial activity against ampicillin-susceptible Haemophilus influenzae by broth-microdilution method
[5] = tested on: Staphylococcus aureus; experiment: Antibacterial activity against methicillin-resistant Staphylococcus aureus 33591 by broth-microdilution method; how it was run: as §1
[6] = tested on: Streptococcus pyogenes; experiment: Antibacterial activity against MLSB-resistant Streptococcus pyogenes 2912 expressing ermA by broth-microdilution method; how it was run: as §1
[7] = tested on: Streptococcus pneumoniae; experiment: Antibacterial activity against MLSB-resistant Streptococcus pneumoniae 700906 expressing erm by broth-microdilution method; how it was run: as §1
[8] = tested on: Streptococcus pyogenes; experiment: Antibacterial activity against erythromycin-susceptible Streptococcus pyogenes 19615 by broth-microdilution method
How it was run: (§2)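 MICs were determined by broth microdilution following CLSI standards and reported in µg/ml.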

[9] = tested on: Streptococcus pyogenes; experiment: Antibacterial activity against efflux-resistant Streptococcus pyogenes 1323 expressing mefA by broth-microdilution method; how it was run: as §1
[10] = tested on: Moraxella catarrhalis; experiment: Antibacterial activity against Moraxella catarrhalis by broth-microdilution method; how it was run: as §2
[11] = tested on: Haemophilus influenzae; experiment: Antibacterial activity against ampicillin-resistant Haemophilus influenzae 33929 expressing beta-lactamase by broth-microdilution method; how it was run: as §1
[12] = tested on: Streptococcus pneumoniae; experiment: Antibacterial activity against efflux-resistant Streptococcus pneumoniae 7701 expressing mefA by broth-microdilution method; how it was run: as §1

Row | Structure (SMILES) | MIC [1] [µg/mL] | MIC [2] [µg/mL] | MIC [3] [µg/mL] | MIC [4] [µg/mL] | MIC [5] [µg/mL] | MIC [6] [µg/mL] | MIC [7] [µg/mL] | MIC [8] [µg/mL] | MIC [9] [µg/mL] | MIC [10] [µg/mL] | MIC [11] [µg/mL] | MIC [12] [µg/mL]
1 | CC[C@H]1OC(=O)[C@H](C)[C@H]2OC/C(=N\Oc3cccc(-c4ccccc4)c3)CCO[C@](C)(C[C@@H](C)C(=O)[C@H](C)[C@H]3NC(=O)O[C@@]31C)[C@H](O[C@@H]1O[C@H](C)C[C@H](N(C)C)[C@H]1O)[C@H]2C | 0.125 (≈ 0.15 µM) | 0.125 (≈ 0.15 µM) | ≤ 0.06 | 4 (≈ 4.78 µM) | 4 (≈ 4.78 µM) | 4 (≈ 4.78 µM) | 2 (≈ 2.39 µM) | ≤ 0.06 | 0.125 (≈ 0.15 µM) | 0.125 (≈ 0.15 µM) | 4 (≈ 4.78 µM) | –
2 | CC[C@H]1OC(=O)[C@H](C)[C@H]2OC/C(=N\Oc3cccc(Cl)c3)CCO[C@](C)(C[C@@H](C)C(=O)[C@H](C)[C@H]3NC(=O)O[C@@]31C)[C@H](O[C@@H]1O[C@H](C)C[C@H](N(C)C)[C@H]1O)[C@H]2C | ≤ 0.06 | ≤ 0.06 | ≤ 0.06 | 2 (≈ 2.52 µM) | 32 (≈ 40.3 µM) | 1 (≈ 1.26 µM) | 8 (≈ 10.1 µM) | ≤ 0.06 | – | ≤ 0.06 | 2 (≈ 2.52 µM) | –
3 | CC[C@H]1OC(=O)[C@H](C)[C@H]2OC/C(=N\OCCc3ccccc3)CCO[C@](C)(C[C@@H](C)C(=O)[C@H](C)[C@H]3NC(=O)O[C@@]31C)[C@H](O[C@@H]1O[C@H](C)C[C@H](N(C)C)[C@H]1O)[C@H]2C | 0.125 (≈ 0.159 µM) | 0.125 (≈ 0.159 µM) | ≤ 0.06 | 2 (≈ 2.54 µM) | > 64 | 8 (≈ 10.2 µM) | 16 (≈ 20.3 µM) | ≤ 0.06 | 0.125 (≈ 0.159 µM) | ≤ 0.06 | 2 (≈ 2.54 µM) | –
4 | CC[C@H]1OC(=O)[C@H](C)[C@H]2OC/C(=N\Oc3cccnc3)CCO[C@](C)(C[C@@H](C)C(=O)[C@H](C)[C@H]3NC(=O)O[C@@]31C)[C@H](O[C@@H]1O[C@H](C)C[C@H](N(C)C)[C@H]1O)[C@H]2C | 0.125 (≈ 0.164 µM) | 0.125 (≈ 0.164 µM) | 0.125 (≈ 0.164 µM) | 1 (≈ 1.31 µM) | > 64 | 4 (≈ 5.26 µM) | 16 (≈ 21 µM) | ≤ 0.06 | 0.25 (≈ 0.329 µM) | ≤ 0.06 | 1 (≈ 1.31 µM) | 0.125 (≈ 0.164 µM)
5 | CC[C@H]1OC(=O)[C@H](C)[C@H]2OC/C(=N\Oc3ccccc3-c3ccccc3)CCO[C@](C)(C[C@@H](C)C(=O)[C@H](C)[C@H]3NC(=O)O[C@@]31C)[C@H](O[C@@H]1O[C@H](C)C[C@H](N(C)C)[C@H]1O)[C@H]2C | 0.5 (≈ 0.598 µM) | 0.5 (≈ 0.598 µM) | ≤ 0.06 | 8 (≈ 9.57 µM) | 16 (≈ 19.1 µM) | 16 (≈ 19.1 µM) | 16 (≈ 19.1 µM) | ≤ 0.06 | 0.5 (≈ 0.598 µM) | 0.5 (≈ 0.598 µM) | 8 (≈ 9.57 µM) | 0.5 (≈ 0.598 µM)
6 | CC[C@H]1OC(=O)[C@H](C)[C@H]2OC/C(=N\Oc3ccc(Cl)cc3)CCO[C@](C)(C[C@@H](C)C(=O)[C@H](C)[C@H]3NC(=O)O[C@@]31C)[C@H](O[C@@H]1O[C@H](C)C[C@H](N(C)C)[C@H]1O)[C@H]2C | ≤ 0.06 | ≤ 0.06 | ≤ 0.06 | 4 (≈ 5.04 µM) | > 64 | 2 (≈ 2.52 µM) | 16 (≈ 20.1 µM) | ≤ 0.06 | – | ≤ 0.06 | 4 (≈ 5.04 µM) | –
7 | CC[C@H]1OC(=O)[C@H](C)[C@H]2OC/C(=N/OCc3ccccc3)CCO[C@](C)(C[C@@H](C)C(=O)[C@H](C)[C@H]3NC(=O)O[C@@]31C)[C@H](O[C@@H]1O[C@H](C)C[C@H](N(C)C)[C@H]1O)[C@H]2C | 0.5 (≈ 0.646 µM) | 0.5 (≈ 0.646 µM) | ≤ 0.06 | 8 (≈ 10.3 µM) | > 64 | 64 (≈ 82.7 µM) | > 64 | ≤ 0.06 | 0.25 (≈ 0.323 µM) | 0.125 (≈ 0.162 µM) | 16 (≈ 20.7 µM) | 0.125 (≈ 0.162 µM)
8 | CC[C@H]1OC(=O)[C@H](C)[C@@H](O[C@H]2C[C@@](C)(OC)[C@@H](O)[C@H](C)O2)[C@H](C)[C@@H](O[C@@H]2O[C@H](C)C[C@H](N(C)C)[C@H]2O)[C@](C)(O)C[C@@H](C)C(=O)[C@H](C)[C@@H](O)[C@]1(C)O [ERYTHROMYCIN] | 0.5 (≈ 0.681 µM) | > 64 | ≤ 0.06 | 4 (≈ 5.45 µM) | > 64 | > 64 | > 64 | 0.015 (≈ 0.0204 µM) | 16 (≈ 21.8 µM) | 0.13 (≈ 0.177 µM) | 4 (≈ 5.45 µM) | 4 (≈ 5.45 µM)
